Assay outcomes from PubChem.
CHRM5 agonist: human M5 muscarinic receptor agonists, primary screen, CHO-K1 cells, Fluo-8 calcium fluorescence; activation, % at 3 µM; CHO-K1 hM5 cells; 0% DMSO wells, 100% maximal acetylcholine response; Muscarinic acetylcholine receptor M5 (Homo sapiens), P08912; AID 624037, 2012; 360,000 tested, 0.19% active;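 active means activation above the run's mean over test compounds plus 3 SD, cut at about 23% in these data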;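 further: signal is peak over basal fluorescence ratio across the kinetic read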
Target sequence (P08912 whole entry, looked up): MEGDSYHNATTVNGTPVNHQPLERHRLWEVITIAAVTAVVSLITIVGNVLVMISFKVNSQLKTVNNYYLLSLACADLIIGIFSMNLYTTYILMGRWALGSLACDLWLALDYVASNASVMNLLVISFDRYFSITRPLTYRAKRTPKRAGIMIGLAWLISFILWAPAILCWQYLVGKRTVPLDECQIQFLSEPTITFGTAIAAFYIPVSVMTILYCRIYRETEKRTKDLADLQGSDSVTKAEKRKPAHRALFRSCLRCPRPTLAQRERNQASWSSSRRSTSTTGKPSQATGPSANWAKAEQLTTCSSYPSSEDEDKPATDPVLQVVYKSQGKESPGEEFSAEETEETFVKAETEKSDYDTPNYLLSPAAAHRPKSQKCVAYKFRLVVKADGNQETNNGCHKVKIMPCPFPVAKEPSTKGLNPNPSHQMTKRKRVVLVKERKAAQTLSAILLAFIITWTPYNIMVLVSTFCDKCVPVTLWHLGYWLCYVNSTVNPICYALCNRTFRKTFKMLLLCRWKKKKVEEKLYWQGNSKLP
CHRM4 agonist: human M4 muscarinic receptor agonists, primary screen, CHO-K1 cells, Fluo-8 calcium fluorescence. Muscarinic acetylcholine receptor M4 (Homo sapiens), P08173. CHO-K1 hM4/Gqi5; vehicle 0%, full acetylcholine response 100%. activation, % at 3 µM. 360,000 tested, 0.14% active;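 active means activation above the run mean over all test wells plus 3 SD, cut at about 32% in these data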;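 further: peak over basal fluorescence ratio per well then scaled between controls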
M4 antag: human M4 muscarinic receptor antagonists, primary screen, CHO cells, Fluo-8 calcium fluorescence | 360,000 tested, 0.73% active | CHO-hM4 cells, ACh EC80 | AID 624125, 2012 | Muscarinic acetylcholine receptor M4 (Homo sapiens), P08173 | inhibition, % at 3 µM;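 active means inhibition above its plate's cutoff, the mean inhibition of sample wells plus 3 SD, cut at about 27% in these data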
CHRM5 antagonist: human M5 muscarinic receptor antagonists, primary screen, CHO cells, Fluo-8 calcium fluorescence; 360,000 tested, 0.59% active; AID 624040, 2012; CHO-hM5 cells, ACh EC80; inhibition, % at 3 µM; Muscarinic acetylcholine receptor M5 (Homo sapiens), P08912;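 active means inhibition above a per-plate cutoff, the mean of that plate's test compounds plus 3 SD, cut at about 27% in these data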
CHRM4 PAM: human M4 muscarinic receptor positive allosteric modulators, primary screen, CHO-K1 cells, Fluo-8 calcium fluorescence; CHO-K1 hM4/Gqi5, ACh EC20; 0% = ACh EC20, 100% = maximal ACh; activation, % at 3 µM; 360,000 tested, 0.4% active;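 active means activation above its plate's cutoff, the mean activation of sample wells plus 3 SD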
M5 PAM: human M5 muscarinic receptor positive allosteric modulators, primary screen, CHO-K1 cells, Fluo-8 calcium fluorescence. CHO-K1 hM5, ACh EC20 PAM; 0% = ACh EC20, 100% = ACh EC100. AID 624038, 2012. 360,000 tested, 0.3% active. activation, % at 3 µM;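 active means activation above the run cutoff, the mean activation of all test compounds plus 3 SD, cut at about 18% in these data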
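Measured by: Fluo-8 calcium fluorescence; material: human M5 receptor in CHO-K1 cells; schedule: Post-acetylcholine fluorescence recording 140 s; benchmarks: low control EC20 acetylcholine (0%), high control EC100 acetylcholine (100%); read-out: Max/basal fluorescence ratio as % of EC20–EC100 ACh window; compound: single dose, 3 µM nominal final test concentration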
Large screens that a line does not name were inactive. Hits are enriched below; roughly 1.8% of the tested compounds scored in any of these assays.

CCOC(=O)C1CCN(S(=O)(=O)c2ccc3c(c2)NC(=O)CS3)CC1	none
Cc1cc2c(c(=O)n1Cc1ccco1)C(c1cccnc1)C(C#N)=C(N)O2 (stereo unspecified)	CHRM4 PAM 29.9
O=C(Nc1ccc2c(c1)OCCO2)C(c1ccnc2ccccc12)N1CCN(c2ccc(F)cc2)CC1 (stereo unspecified)	M5 PAM 19
CCOC(=O)C1(C)CCCN(C(=O)c2cccc(C(F)(F)F)c2)C1 (stereo unspecified)	none
CCOc1ccc(C(=O)COC(=O)Cn2cnc3c2c(=O)n(C)c(=O)n3C)cc1	none
COc1nc(C)ccc1-c1noc(-c2ccco2)n1	none
COc1cccc(C(=O)Oc2cc3c4c(c2)C(C)=CC(C)(C)N4C(=O)C3=O)c1	CHRM5 agonist 56.6, CHRM5 antagonist 46.0
Nc1cccc(-c2csc(-n3ncc(C(=O)O)c3C(F)(F)F)n2)c1	CHRM4 PAM 17.0
O=C(O)CP(=O)(c1ccccc1)c1ccccc1	CHRM4 PAM 22
OCC1OC(n2cnc3c(NCc4ccco4)ncnc32)C(O)C1O (stereo unspecified)	none
FC(F)Oc1ccc(NC(=S)NC2CCSc3ccccc32)cc1 (stereo unspecified)	M4 antag 60, CHRM5 antagonist 43
Cc1cc(N2Cc3ccccc3C2)ccc1C=O	CHRM5 antagonist 38
COc1ccc(NC(=O)c2cc(-c3ccccn3)nc3ccccc23)c(OC)c1	CHRM5 antagonist 27
CC(C)(C)C(=O)Nc1ccc(Sc2ccc([N+](=O)[O-])cc2)cc1	CHRM5 antagonist 43
CC(C)CN(C(=O)COC(=O)c1ccccc1SCC(=O)N1CCCC1)C1CCS(=O)(=O)C1 (stereo unspecified)	none
CCCc1cc(C(=O)NNC(=S)NC2CCCCC2)cs1	CHRM4 PAM 18
CCC(=O)N1CCCc2cc(S(=O)(=O)N3CCN(c4ccccn4)CC3)ccc21	M5 PAM 33
O=C(Nc1ccc(S(=O)(=O)N2CCCCC2)cc1)c1ccc(CN2CCc3ccccc3C2)cc1	M4 antag 40
CC1(C(=O)NS(=O)(=O)c2ccc(F)cc2F)CCN1C(=O)c1ccccc1 (stereo unspecified)	none
CCC(NC(=O)CCCc1ccccc1)c1ccccc1 (stereo unspecified)	none
CC(C)(C)C(=O)N1CCN(C(c2ccccc2)c2ccccc2)CC1	none
Cc1cc(N2CCCC2=O)cc(C)c1S(=O)(=O)NCCOc1ccc(C(C)(C)C)cc1	M4 antag 28, CHRM5 antagonist 33
CCCN(CC(=O)Nc1ccccc1C)C(=O)c1cc2ccccc2oc1=O	none
CCCCC(CC)C(=O)NCCCN1CCN(CCCNC(=O)C(CC)CCCC)CC1 (stereo unspecified)	M4 antag 34
C/C(CC(=O)Nc1ccc(Cl)cc1Cl)=N\NC(=O)C(=O)N1CCCC1	none
Cc1cccc(C(=O)NC(=S)NNC(=O)c2cccs2)c1	none
CN(C)CCCn1c(=O)n(CCc2ccccc2)c(=O)c2c3c(sc21)CCCCC3	none
CC(C)(C)c1ccc(C(=O)NC(=S)NCc2cccnc2)cc1	none
COc1ccc(CCNC(=O)CS(=O)(=O)c2cn(CC(=O)N(C(C)C)C(C)C)c3ccccc23)cc1OC	none
Nc1ccc2cc3[nH]c4cc(N)ccc4c3nc2c1	CHRM5 agonist 101, M4 antag 32, CHRM5 antagonist 68
O=C(O)Cc1ccc2ccc3ccccc3c2c1	M5 PAM 19
Cc1cccc(OCc2nc(C#N)c(N3CC(C)CC(C)C3)o2)c1 (stereo unspecified)	none
CC(C)(C)C(=O)CSc1nnc(Nc2ccccc2)s1	none
COc1ccc(N(CC(=O)N/N=C/c2ccc(C(=O)O)cc2)S(=O)(=O)c2ccc(NC(C)=O)cc2)cc1	CHRM4 PAM 22
COc1cccc(C2CC(OCCF)=CC(=O)O2)c1 (stereo unspecified)	none
COc1ccc(-c2cc(C(=O)N(C)Cc3cccc(OC)c3OC)c3ccccc3n2)cc1OC	none
Cc1ccc(Oc2ncccc2C(=O)NCC(=O)O)cc1	M5 PAM 21
COc1ccc(C(=O)NC[C@H]2O[C@@H](n3cnc4c(N)ncnc43)[C@H](O)[C@@H]2O)cc1OC	none
S=C(NCc1ccc(Cl)cc1)Nc1ccncc1	CHRM5 antagonist 41
NCCc1nnc(SCc2ccccc2Cl)o1	none
Cc1ccc2c(c1)C(=O)C(=O)N2Cc1ccc(C(F)(F)F)cc1	CHRM5 agonist 44, CHRM4 agonist 32
O=[N+]([O-])c1ccc(N/N=C/C=C/c2ccco2)cc1	CHRM5 agonist 29, CHRM4 agonist 38, CHRM5 antagonist 32
CC(C)N(C)C(=O)c1ccc(OC2CCN(CCc3ccccc3)CC2)cc1	none
O=C(CNC(=O)N1CC(=O)Nc2ccccc21)NCCc1cccc(F)c1	CHRM4 PAM 19
Nc1sccc1C(=O)NCc1ccccc1	none
CCOC(=O)Nc1ccc2c(c1)N(C(=O)CN(CC)CC)c1ccccc1CC2	M4 antag 32
CCOc1ccccc1N(CC(=O)Nc1ccc(S(=O)(=O)N2CCOCC2)cc1)S(=O)(=O)c1ccc(Cl)cc1	none
O=C1CN(C(=O)c2cccc(F)c2)C(c2ccc(F)cc2)c2cc(F)ccc2N1 (stereo unspecified)	M4 antag 52
Cc1nc2ccc(NC(=O)c3cc(S(=O)(=O)N(C)c4ccccc4)ccc3Cl)cc2s1	CHRM5 antagonist 29
CCN1CCN(c2ncnc3c2nnn3Cc2ccccc2)CC1	none
O=C(N/N=C/c1c(Nc2cccc(C(F)(F)F)c2)nc2ccccn2c1=O)c1ccccc1[N+](=O)[O-]	none
CCOC(=O)C1CCCN(C(=O)c2ccc(-c3ccccc3)cc2)CC1 (stereo unspecified)	none
c1ccc(-c2csc3ncnc(NCc4ccccn4)c23)cc1	none
CCOC(=O)[C@]12CCC=C1N(Cc1ccco1)C(=O)[C@H](CC(=O)NCCCOC)C2	none
COc1ccc(CNC(=O)CCNC(=O)C2CCN(S(=O)(=O)c3ccc(OC)cc3)CC2)cc1	CHRM4 PAM 19
O=C(OCCC12CC3CC(CC(C3)C1)C2)c1ccc(NCc2cc(O)ccc2O)cc1	M5 PAM 27
O=C(c1ccccc1)C1N=NCC1c1ccc(Cl)cc1 (stereo unspecified)	CHRM5 agonist 27, CHRM5 antagonist 33
